Source: PubChem BioAssay AID1381 (University of Pittsburgh Molecular Library Screening Center, 2008)
The whole screen tested about 220,000 compounds, of which about 1,000 (0.45%) were called active.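 How the source made its calls: active means plate z-score of nuclear minus cytoplasmic receptor signal below a set negative limit, without overly bright fluorescence or cell loss (cut at about -3.5 in these data, passing the limit was not always enough); inactive means the rest, inconclusive results apart.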 Shown is part of a subset that was picked to be rich in actives.

Test: inhibitors of GR-EGFP nuclear translocation, primary screen, dynein cargo transport inhibitor project, imaging, high-content, 3617.4 mouse cells (AID 1381)
Settings: stimulated with dexamethasone, 1 µM
Summary of the method: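 Also added: dexamethasone, 1.0 µM final. Medium: tet-free, stripped-serum medium. Detection: fixed, Hoechst-stained cells imaged at 10x for EGFP. Read-out: nuclear-to-cytoplasmic GR-EGFP distribution per well. Times: induction 48 h, compound 1 h, agonist 30 min.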

[1] = measured here: cell count per field, at 50 µM
[2] = measured here: cytoplasmic GR-EGFP intensity, at 50 µM, stronger effect = higher value
[3] = measured here: nuclear GR-EGFP intensity, at 50 µM, stronger effect = lower value
[4] = measured here: cell count per field, at 20 µM
[5] = measured here: cytoplasmic GR-EGFP intensity, at 20 µM, stronger effect = higher value
[6] = measured here: nuclear GR-EGFP intensity, at 20 µM, stronger effect = lower value

Compound | z-score (at 50 µM, stronger effect = lower value) | z-score [1] | z-score [2] | z-score [3] | z-score (at 20 µM, stronger effect = lower value) | z-score [4] | z-score [5] | z-score [6]
COc1ccc(-c2cc(C(F)(F)F)nc(SCC(=O)Nc3ccc4c(c3)OCO4)n2)cc1OC | – | – | – | – | -0.345 (inactive) | 0.664 | -0.302 | -0.551
C/C(=N\NC(=O)c1nc(C)cc(C)n1)c1ccccc1 | – | – | – | – | 1.7 (inactive) | -1.78 | 0.199 | 1.06
COc1ccc(-c2cc(C(F)(F)F)nc(S(C)(=O)=O)n2)cc1OC | – | – | – | – | -5.48 (active) | 0.235 | 1.61 | -2.61
Cc1cc(=O)oc2c1c(C)nn2-c1ccc(Cl)cc1 | – | – | – | – | -0.357 (inactive) | 1.43 | -0.242 | -0.696
Cc1ccnc(N2CCN(C(=O)CSc3nc4ccccc4nc3N3CCCCC3)CC2)c1 | – | – | – | – | -1.05 (inactive) | 0.232 | -0.187 | -0.257
CCc1ccc(/C=N/NC(=O)c2ccc(OC3CCCC3)cc2)s1 | -0.285 (inactive) | 0.0349 | -0.199 | -0.114 | – | – | – | –
Cc1ccc2nc(C)c3c(c2c1)N(c1ccccc1)CC3 | – | – | – | – | -0.838 (inactive) | 0.0751 | -0.205 | -0.482
CC(=O)c1ccc(-c2nnc(CCC(=O)N(C)Cc3cnc4ccccn34)o2)s1 | – | – | – | – | -0.0124 (inactive) | -0.441 | -0.212 | 0.00751
Cc1c(C(=O)Nc2ccccc2)sc2nc3n(c(=O)c12)CCCCC3 | – | – | – | – | 0.507 (inactive) | 0.149 | -0.32 | 0.154
CC1C/C(=N/NC(=O)c2cccs2)CC(C)(C)C1 (stereo unspecified) | – | – | – | – | -1.02 (inactive) | 0.142 | -0.107 | -0.387
CC1CCN(C(=O)c2ccc(S(=O)(=O)Cc3cc(F)ccc3F)c([N+](=O)[O-])c2)CC1 | – | – | – | – | -3.71 (active) | -1.15 | 0.395 | -2.24
Cc1cc(NC(=O)Nc2ccc(Cl)cc2)n(-c2ccccc2)n1 | – | – | – | – | -0.438 (inactive) | -0.392 | -0.229 | 0.639
CCc1cccc(NC(=O)CCC(=O)O)c1 | – | – | – | – | 0.674 (inactive) | -0.0336 | -0.309 | -0.143
CC(C)Sc1nnc([C@H](Cc2ccccc2)NC(=O)OC(C)(C)C)o1 | – | – | – | – | -1.61 (inactive) | 1.71 | 0.279 | -0.731
COc1cc(CO)c(C2(CO)CCCC2)cc1OC | – | – | – | – | 0.000321 (inactive) | -0.54 | -0.145 | 0.499
O=[N+]([O-])c1cc(S(=O)(=O)CCCN2CCOCC2)ccc1F | – | – | – | – | -4.25 (active) | 0.317 | 1.15 | -2.3
CCn1c(SCC(=O)Nc2nc(C)cs2)nnc1C(C)NC(=O)c1ccccc1 (stereo unspecified) | – | – | – | – | 0.931 (inactive) | -0.274 | -0.247 | -0.608

Compound | z-score (at 50 µM, stronger effect = lower value) | z-score [1] | z-score [2] | z-score [3] | z-score (at 20 µM, stronger effect = lower value) | z-score [4] | z-score [5] | z-score [6]
O=C(/C=C/Sc1ncn[nH]1)c1ccc(Cl)cc1 | – | – | – | – | -3.98 (active) | 0.0934 | 1.02 | -1.6
COC(=O)[C@@H]1CC[C@H](C)[C@@H](c2ccc(C)cc2)N1C(=O)c1ccc(/C=N/O[C@H](C)c2cn([C@@H]3COC[C@H]3O)nn2)cc1 | – | – | – | – | 0.697 (inactive) | 0.326 | -0.241 | 0.639
Cn1c2ccccc2c(=O)c2c(=O)n(Cc3ccco3)c(COc3ccccc3)nc21 | – | – | – | – | 0.301 (inactive) | -0.271 | -0.198 | 0.291
CC(=O)Nc1cccc([N+](=O)[O-])c1 | – | – | – | – | 0.101 (inactive) | 0.386 | -0.384 | 0.092
O=C(NCC1CCCO1)c1cc(-c2ccccc2)nc2ccccc12 (stereo unspecified) | – | – | – | – | 0.068 (inactive) | 0.631 | -0.236 | 0.0806
N#Cc1cccc(NC(=O)COC(=O)c2ccccc2C(=O)c2ccc(Cl)c([N+](=O)[O-])c2)c1 | – | – | – | – | -0.407 (inactive) | 0.615 | -0.326 | -0.496
Cc1cc(NC(=O)CSc2nc3cc(Cl)ccc3c(=O)n2Cc2ccco2)no1 | – | – | – | – | 2.31 (inactive) | -1.55 | -0.306 | 1.39
Cc1cc(C)c2c3c(sc2n1)C(c1ccccc1)C(C#N)=C(N)O3 (stereo unspecified) | -4.27 (active) | 2.33 | 1.49 | -2.28 | – | – | – | –
COCCn1c(C)cc(C(=O)COC(=O)/C=C/c2cccc(OC)c2)c1C | – | – | – | – | -0.49 (inactive) | 0.119 | -0.317 | -0.136
Cc1cccc(NC(=S)N2CCC(c3nc4ccccc4s3)CC2)c1 | – | – | – | – | -0.203 (inactive) | 0.43 | -0.197 | -0.339
CCC1(CC)NC(=O)N(CC(=O)OCC(=O)NC(=O)c2ccccc2)C1=O | – | – | – | – | -0.1 (inactive) | 1.43 | -0.273 | 0.236
C[C@H](NC(=O)OC(C)(C)C)c1nnc(SCC(N)=O)o1 | – | – | – | – | 0.077 (inactive) | -0.312 | -0.175 | 0.307
COc1ccc(/C=N/N=C2/C(=O)Nc3ccccc32)cc1O | – | – | – | – | 0.0879 (inactive) | -1.02 | 0.671 | 0.854
Cc1ccccc1C(=O)Nc1ccc(N2CCCCCC2)cc1 | – | – | – | – | -0.0609 (inactive) | -0.96 | 0.105 | 0.497
COc1ccc(NC(=O)/C(Cl)=C(/Cl)S(=O)Cc2ccc(C)cc2)cn1 (stereo unspecified) | – | – | – | – | -5.02 (inactive) | -1.31 | 4.96 | -1.87
O=[N+]([O-])c1ccc(NCCCN2CCOCC2)c(Cl)c1 | – | – | – | – | 0.346 (inactive) | -0.149 | 0.0336 | 0.676
COc1ccc(C)cc1NC(=S)Nc1ccccc1SC | – | – | – | – | -0.497 (inactive) | 0.252 | -0.293 | -0.178
